Here are results for 21 compounds from ChEMBL document CHEMBL1139544, “Potent, orally active corticotropin-releasing factor receptor-1 antagonists containing a tricyclic pyrrolopyridine or pyrazolopyridine core” (J Med Chem, 2005).

Data set [1] concerns the target T1, Corticotropin-releasing factor receptor 1 (Homo sapiens, UniProt P34998).
T1 sequence (P34998 whole entry): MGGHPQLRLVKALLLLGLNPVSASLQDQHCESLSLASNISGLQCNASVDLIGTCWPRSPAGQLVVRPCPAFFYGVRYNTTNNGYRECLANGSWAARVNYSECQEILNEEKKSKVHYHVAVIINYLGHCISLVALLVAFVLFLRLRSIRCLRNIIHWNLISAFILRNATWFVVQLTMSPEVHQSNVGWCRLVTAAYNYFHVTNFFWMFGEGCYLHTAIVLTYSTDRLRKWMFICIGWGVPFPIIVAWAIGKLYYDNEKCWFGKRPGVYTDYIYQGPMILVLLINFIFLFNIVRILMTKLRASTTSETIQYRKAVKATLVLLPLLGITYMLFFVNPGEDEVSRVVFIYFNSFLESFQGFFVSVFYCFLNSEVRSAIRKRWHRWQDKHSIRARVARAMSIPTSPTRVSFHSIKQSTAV
Description: Inhibition of [125I]sauvagine binding to corticotropin releasing factor receptor 1 expressed in LtK- cells. The format is cell-based.

Data set [2] in a line: Volume of distribution in rat following administration of 10 mg/kg, p.o. and 10 mg/kg, i.v. Conditions: in vivo, iv. It is filed as ADME, organism-based. The essentials: (§1)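 Male Sprague Dawley rats were given one compound intravenously via tail vein and by oral gavage (N = 3/time point), dosed in purified water at 2 mL/kg. Terminal blood and brain were taken at set times for composite sampling. Plasma was acetonitrile-precipitated and analysed by LC-MS/MS (LLOQ 5 ng/mL). Parameters came from a noncompartmental model.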

Data set [3] in a line: Half life in rat following administration of 10 mg/kg, p.o. and 10 mg/kg i.v. The format is ADME, organism-based. Conditions: in vivo. The essentials: as §1
The nature of data set [4]: Bioavailability in rat following administration of 10 mg/kg, p.o. and 10 mg/kg i.v. The format is ADME, organism-based. Conditions: in vivo, po. The essentials:
as §1

Data set [5] addresses Corticotropin releasing factor receptor (Rattus norvegicus, UniProt P47866+P35353). Description: Inhibition of corticotropin releasing factor stimulated adrenocorticotropic hormone release from rat pituitary cells. Conditions: pituitary gland cell. It is filed as functional, cell-based. The essentials:
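Pituitaries from 7-week-old female Sprague Dawley rats were digested with collagenase and plated at 40 000 cells/well in 3% FCS/BBM-T for 2-3 days. Compound (1 pM–1 µM) was added with 0.5 nM r/hCRF for 4 h at 37 °C. ACTH in the medium was measured by RIA, and IC50 was obtained by nonlinear curve fitting.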

Data set [6] in a line: Total body clearance in rat following administration of 10 mg/kg, p.o. and 10 mg/kg i.v. It is filed as ADME, organism-based. Conditions: in vivo, iv. An outline of the steps:
as §1

Data set [7] has as its target T1, Corticotropin-releasing factor receptor 1. Description: Inhibition of [125I]sauvagine binding to corticotropin releasing factor receptor 1 expressed in LtK- cells; Not active (<30% inhibition at 10 uM). It is filed as cell-based.
A short description of data set [8]: Total body clearance in rat following administration of 10 mg/kg, p.o. and 5 mg/kg, i.v. Conditions: in vivo, iv. The format is ADME, organism-based. The essentials: as §1
A short description of data set [9]: Half life in rat following administration of 10 mg/kg, p.o. and 5 mg/kg, i.v. It is filed as ADME, organism-based. Conditions: in vivo. The essentials: as §1
The nature of data set [10]: Bioavailability in rat following administration of 10 mg/kg, p.o. and 5 mg/kg, i.v. The format is ADME, organism-based. Particulars: in vivo, po. An outline of the steps: as §1
A short description of data set [11]: Volume of distribution in rat following administration of 10 mg/kg, p.o. and 5 mg/kg, i.v. The format is ADME, organism-based. Conditions: in vivo, iv. The essentials:
as §1

A short description of data set [12]: Total body clearance in rat following administration of 10 mg/kg, p.o. and 10 mg/kg, i.v. Conditions: in vivo, iv. It is filed as ADME, organism-based. An outline of the steps: as §1
Data set [13] is described as follows: Half life in rat following administration of 10 mg/kg, p.o. and 10 mg/kg, i.v. Conditions: in vivo. The format is ADME, organism-based. An outline of the steps: as §1
Data set [14] in a line: Bioavailability in rat (dose 10 mg/kg p.o. and 10 mg/kg, i.v.). It is filed as ADME, organism-based. Particulars: in vivo, po. An outline of the steps:
as §1

Data set [15] can be described thus: Half life in rat following administration of 2 mg/kg, p.o. and 1 mg/kg, i.v. The format is ADME, organism-based. Conditions: in vivo. The essentials: (§2)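 Cassette study in male Sprague Dawley rats: five compounds were co-administered at 2 mg/kg po (gavage) and by tail-vein iv (N = 3/time point), in purified water at 2 mL/kg. Composite terminal plasma sampling was used. Plasma was acetonitrile-precipitated for LC-MS/MS (LLOQ 5 ng/mL). Parameters came from a noncompartmental model.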

Data set [16] can be described thus: Volume of distribution in rat following administration of 2 mg/kg, p.o. and 1 mg/kg, i.v. Particulars: in vivo, iv. It is filed as ADME, organism-based. An outline of the steps:
as §2

Data set [17] is described as follows: Total body clearance in rat following administration of 2 mg/kg, p.o. and 1 mg/kg, i.v. It is filed as ADME, organism-based. Particulars: in vivo, iv. The essentials:
as §2

A short description of data set [18]: Bioavailability in rat (dose 2 mg/kg p.o. and 1 mg/kg, i.v.). It is filed as ADME, organism-based. Conditions: in vivo, po. The essentials: as §2

As to `CCCC(CCC)N1CCc2cn(-c3ccccc3OC)c3nc(C)cc1c23`, the Ki (commonly the equilibrium dissociation constant of an inhibitor or competing ligand from its target) in data set [1] was found to be 55 nM.
Same read-out and setting: to `CCCC(CCC)N1CCc2cn(-c3cccc(OC)c3)c3nc(C)cc1c23` belongs 190 nM.
Turning to `CCCCN(CC)c1nc(C)nc2c1c(C)c(C)n2-c1c(C)cc(C)cc1C` [ANTALARMIN], affinity in data set [1] was put at a Ki of 3.1 nM.
Same read-out and setting: the same measure for `COCC(COC)N1CCc2cn(-c3ccc(Cl)cc3C#N)c3nc(C)cc1c23`: 120 nM.
In the case of `CCCC(CCC)N1CCc2cn(-c3ccc(C)cc3Cl)c3nc(C)cc1c23`, the Vd in [2] was determined as 38 L/kg. The half-life (in general, how long it takes for the measured level to halve) in [3] was 6.3 h. The Ki in data set [1] was found to be 3.5 nM. Moreover, the bioavailability (usually the share of a dose that reaches the circulation, judged against a reference dose that is usually intravenous) in data set [4] came to 24%. Moreover, the IC50 (usually the concentration that gives 50% inhibition) in data set [5] worked out at 14 nM. The clearance in data set [6] came to 70 mL/min/kg.
Consider `CCCC(CCC)N1CCc2c3c1cc(C)nc3nn2-c1ccc(Cl)cc1Cl`, for which the Ki result in [7] is listed as “Not Active”.
As to `CCCC(CCC)N1CCc2cn(-c3ccc(Cl)cc3C#N)c3nc(C)cc1c23`, the Ki in [1] is 13 nM.
`CCCC(CCC)N1CCc2cn(-c3ccc(C#N)cc3Cl)c3nc(C)cc1c23`: the Ki in data set [1] came to 7.2 nM.
Still for that read-out and setting: the same measure for `CCCC(CCC)N1CCc2cn(-c3ccc(Cl)cc3Cl)c3nc(C)cc1c23`: 4.2 nM.
As for `Cc1cc2c3c(cn(-c4ccc(Cl)cc4C#N)c3n1)CCN2C`, in data set [7], the Ki entry is “Not Active”.
As to `CCCC(CCC)N1CCc2nn(-c3ccc(Cl)cc3Cl)c3nc(C)cc1c23`, the clearance in [8] turned out to be 43 mL/min/kg. In data set [9], this compound had a half-life of 12 h. Besides, the inhibition constant (Ki) in data set [1] came out at 2.9 nM. Moreover, the IC50 in data set [5] amounted to 6.8 nM. For the same compound, the bioavailability in [10] was 7%. In data set [11], this compound displayed a Vd of 44 L/kg.
On to `CCC(CC)N1CCc2cn(-c3ccc(Cl)cc3C#N)c3nc(C)cc1c23`, for which the Ki in data set [1] worked out at 62 nM.
`CCCC(CCC)N1CCc2cn(-c3ccc(OC)cc3C)c3nc(C)cc1c23` yielded a Vd in data set [2] of 53 L/kg. Moreover, the Ki in data set [1] turned out to be 6.5 nM. Also, the half-maximal inhibitory concentration (IC50) in data set [5] was 39 nM. Besides, in data set [12], the clearance is 107 mL/min/kg. In data set [13], the half-life is 5.7 h. This compound also registered a bioavailability in data set [14] of 18%.
In turn, `CCC(COC)N1CCc2cn(-c3ccc(Cl)cc3C#N)c3nc(C)cc1c23` (stereo unspecified) returned a Ki in data set [1] of 40 nM.
The same measure, in the same setting: the same measure for `CCCC(CCC)N1CCc2cn(-c3ccc(C)cc3)c3nc(C)cc1c23`: 30 nM.
As for `CCC(CC)N1CCc2cn(-c3ccc(OC(F)(F)F)cc3C)c3nc(C)cc1c23`, in data set [1], the Ki stood at 6 nM. The compound also gave a half-life in data set [15] of 33 h. This compound registered an IC50 in data set [5] of 48 nM. In addition, in [16], the Vd amounted to 80 L/kg. In [17], this compound came in with a clearance of 28 mL/min/kg. In [18], this compound had a bioavailability of 76%.
In turn, `CCCCN1CCc2cn(-c3ccc(Cl)cc3C#N)c3nc(C)cc1c23` registered a Ki in data set [1] of 49 nM.
Consider `CCC(COC)N1CCc2cn(-c3c(C)cc(Cl)cc3C)c3nc(C)cc1c23` (stereo unspecified), for which, in data set [1], the Ki is 16 nM. Moreover, the half-life in [15] is 2.5 h. Moreover, the concentration for half-maximal inhibition (IC50) in data set [5] worked out at 27 nM. The Vd in data set [16] was found to be 19 L/kg. In data set [17], this compound yielded a clearance of 87 mL/min/kg. In [18], this compound showed a bioavailability of 66%.
In [2], `CCCC(CCC)N1CCc2cn(-c3ccc(OC)nc3OC)c3nc(C)cc1c23` displayed a Vd of 62 L/kg. The Ki in data set [1] came to 5.4 nM. The compound further yielded an IC50 in data set [5] of 29 nM. In data set [12], this compound displayed a clearance of 70 mL/min/kg. Also, the half-life in [13] is 10 h. This compound displayed a bioavailability in data set [14] of 50%.
Compound `CCCC(CCC)N1CCc2cn(Cc3ccc(Cl)cc3C)c3nc(C)cc1c23` yielded a Ki in data set [1] of 1900 nM.
In turn, `CCCC(CCC)N1CCc2cn(-c3ccc(S(C)(=O)=O)cc3Cl)c3nc(C)cc1c23` displayed a Vd in [2] of 66 L/kg. Further, the affinity in data set [1] corresponds to a Ki of 13 nM. The compound further gave an IC50 in data set [5] of 250 nM. Also, the clearance in data set [12] amounted to 152 mL/min/kg. The half-life in data set [13] is 5 h. For the same compound, the bioavailability in [14] is 74%.
